Four molecules from ChEMBL document CHEMBL1833790, “N-(2-{3-[3,5-bis(trifluoromethyl)phenyl]ureido}ethyl)-glycyrrhetinamide (6b): a novel anticancer glycyrrhetinic acid derivative that targets the proteasome and displays anti-kinase activity” (J Med Chem, 2011) can be followed below.

The target of series [1] is T1, Peroxisome proliferator-activated receptor gamma (Homo sapiens) (UniProt P37231).
T1 sequence (whole entry): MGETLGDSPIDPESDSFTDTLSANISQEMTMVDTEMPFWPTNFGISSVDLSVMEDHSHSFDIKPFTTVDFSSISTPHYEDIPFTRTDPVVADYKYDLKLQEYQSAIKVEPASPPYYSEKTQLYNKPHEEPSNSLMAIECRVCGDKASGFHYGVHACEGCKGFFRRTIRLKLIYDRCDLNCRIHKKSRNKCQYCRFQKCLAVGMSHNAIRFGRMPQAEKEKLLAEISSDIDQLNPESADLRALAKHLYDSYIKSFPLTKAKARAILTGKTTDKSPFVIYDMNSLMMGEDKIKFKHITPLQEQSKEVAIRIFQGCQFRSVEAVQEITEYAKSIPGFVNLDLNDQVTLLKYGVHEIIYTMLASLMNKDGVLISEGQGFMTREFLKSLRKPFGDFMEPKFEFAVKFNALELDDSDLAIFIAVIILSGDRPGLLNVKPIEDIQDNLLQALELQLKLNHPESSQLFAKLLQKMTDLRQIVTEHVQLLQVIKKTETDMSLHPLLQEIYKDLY
In words: Inhibition of PPARgamma activity in human U373 cells at 60 uM after 6 hrs by spectrophotometric analysis relative to control. Particulars: U-373MG ATCC. The series is classed as cell-based. The method, boiled down: (§1)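 Human U373 glioblastoma cells exposed to compound for 6 h, then detached with trypsin. Nuclear extracts prepared by hypotonic lysis with Nonidet P-40 and extraction buffer with protease inhibitor, clarified at 14 000 g, 4 °C. Extracts bound overnight at 4 °C in a PPAR-γ transcription factor ELISA kit, with primary antibody then HRP anti-rabbit. Absorbance read at 450 nm; triplicates, mean ± SD versus control.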

For series [2], the system named is U-373MG ATCC. In words: Inhibition of trypsin-like activity of 20S proteasome in human U373 cells at 60 uM after 2 days by bioluminescence assay. The series is classed as cell-based. The procedure, abridged: (§2)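 U373 GBM cells seeded at 5000 cells/mL and grown 48 h, then treated for two days. Cells washed in PBS and permeabilised with 0.025% digitonin. Proteasome-Glo reagent added with Suc-LLVY-Glo (chymotrypsin-like), Z-LRR-Glo (trypsin-like) or Z-nLPnLD-Glo (caspase-like) substrate. Luminescence read after 10 min in the dark and normalised to a parallel MTT viability assay; triplicates. MG-132 at 0.5 μM used as reference.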

The subject of series [3] is U-373MG ATCC. In words: Activation of chymotrypsin-like activity of human proteasome in U373 at 60 uM after 2 days by bioluminescence assay. The class given is cell-based. The procedure, abridged:
(§3)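 Chymotrypsin-like site, substrate Suc-LLVY-Glo. U373 cells were seeded at 5000 cells/mL for 48 h and exposed two days. After a PBS wash and 0.025% digitonin permeabilisation, Proteasome-Glo reagent was added. Bioluminescence was read after 10 min dark incubation. Triplicates, normalised by a concurrent MTT viability assay run in identical conditions.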

In series [4] the test system is U-373MG ATCC. The series can be described thus: Activation of caspase-like activity of 20S proteasome in human U373 cells at 60 uM after 2 days by bioluminescence assay. The class given is cell-based. The procedure, abridged: (§4)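 Caspase-like site, substrate Z-nLPnLD-Glo. U373 cells were plated at 5000 cells/mL for 48 h, then treated two days. Cells were PBS-washed and permeabilised with 0.025% digitonin before Proteasome-Glo reagent was added. Luminescence was read after 10 min in the dark. Triplicates, normalised to a parallel MTT viability assay under identical conditions.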

The nature of series [5]: Chemical stability of the compound in MEM cell culture medium after 7 days by HPLC analysis. The series is classed as physicochemical. Particulars: read-out: Stability. The method, boiled down: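 Compound incubated in MEM culture medium at 37 °C for 7 days, then analysed by HPLC on RX-C8 (5 μm) column with MeOH–water 90:10 (0.1% TFA), diode-array detection. Expressed as % of incubated compound recovered.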

The next series relates to A549. In words: Growth inhibition in apoptosis-resistant human A549 after 3 days by MTT assay. The class given is functional. Particulars: A549, 72 h. The method, boiled down: (§5)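 Cells grown in RPMI with 10% heat-inactivated FCS, 4 mM glutamine, gentamicin and penicillin–streptomycin. Drug exposure 3 days, growth read by MTT colorimetric assay. Nine concentrations from 0.01 to 100 μM in semilog steps, six replicates each; IC50 derived per cell line.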
A general note: Tetrazolium assays rely on reduction of a dye to a coloured formazan, in cell work by metabolically active cells.

For a further series, the system named is SK-MEL-28. The series can be described thus: Growth inhibition in apoptosis-resistant human SK-MEL-28 after 3 days by MTT assay. The series is classed as functional. Particulars: SK-MEL-28, 72 h. The method, boiled down:
as §5

The next series relates to T98G. In words: Growth inhibition in apoptosis-resistant human T98G after 3 days by MTT assay. The class given is functional. Particulars: 72 h. The procedure, abridged:
as §5

Series [6] can be described thus: Growth inhibition in apoptosis-resistant human U373 after 3 days by MTT assay. The class given is functional, U-373MG ATCC. Particulars: U373 MG, 72 h. The procedure, abridged:
as §5

The subject of another series is Hs 683. The series can be described thus: Growth inhibition in apoptosis-sensitive human Hs683 after 3 days by MTT assay. The series is classed as functional. Particulars: Hs 683, 72 h. The procedure, abridged: as §5
For another series, the system named is PC-3. The series can be described thus: Growth inhibition in apoptosis-sensitive human PC3 after 3 days by MTT assay. The series is classed as functional. Particulars: PC-3, 72 h. The method, boiled down:
as §5

The subject of a further series is MCF7. The series can be described thus: Growth inhibition in apoptosis-sensitive human MCF7 after 3 days by MTT assay. The series is classed as functional. Particulars: MCF7, 72 h. The procedure, abridged:
as §5

Another series has as its system B16-F10. The series can be described thus: Growth inhibition in mouse B16F10 after 3 days by MTT assay. The series is classed as functional. Particulars: B16-F10, 72 h. The method, boiled down:
as §5

In series [7] the target is T1, Peroxisome proliferator-activated receptor gamma (Homo sapiens). In words: Inhibition of PPARgamma activity in human U373 cells at 30 uM after 6 hrs by spectrophotometric analysis relative to control. The series is classed as cell-based. Particulars: U-373MG ATCC. The method, boiled down:
as §1

Series [8] deals with U-373MG ATCC. In words: Activation of chymotrypsin-like activity of 20S proteasome in human U373 cells at 30 uM after 2 days by bioluminescence assay. The class given is cell-based. The method, boiled down:
as §3

Series [9] has as its system U-373MG ATCC. In words: Inhibition of trypsin-like activity of 20S proteasome in human U373 cells at 30 uM after 2 days by bioluminescence assay. The class given is cell-based. The procedure, abridged:
as §2

For series [10], the system named is U-373MG ATCC. The series can be described thus: Activation of caspase-like activity of 20S proteasome in human U373 cells at 30 uM after 2 days by bioluminescence assay. The class given is cell-based. The method, boiled down:
as §4

Series [11] addresses T1, Peroxisome proliferator-activated receptor gamma (Homo sapiens). In words: Inhibition of PPARgamma activity in human U373 cells at 70 uM after 6 hrs by spectrophotometric analysis relative to control. The class given is cell-based. Particulars: U-373MG ATCC. The procedure, abridged: as §1
Series [12] relates to U-373MG ATCC. The series can be described thus: Activation of chymotrypsin-like activity of 20S proteasome in human U373 cells at 70 uM after 2 days by bioluminescence assay. The series is classed as cell-based. The method, boiled down: as §3
The test system of series [13] is U-373MG ATCC. In words: Inhibition of trypsin-like activity of 20S proteasome in human U373 cells at 70 uM after 2 days by bioluminescence assay. The class given is cell-based. The procedure, abridged: as §2
Series [14] concerns U-373MG ATCC. In words: Activation of caspase-like activity of 20S proteasome in human U373 cells at 70 uM after 2 days by bioluminescence assay. The class given is cell-based. The method, boiled down: as §4
For series [15], the target named is T1, Peroxisome proliferator-activated receptor gamma (Homo sapiens). In words: Inhibition of PPARgamma activity in human U373 cells at 80 uM after 6 hrs by spectrophotometric analysis relative to control. Particulars: U-373MG ATCC. The class given is cell-based. The procedure, abridged: as §1
Series [16] has as its system U-373MG ATCC. In words: Activation of chymotrypsin-like activity of 20S proteasome in human U373 cells at 80 uM after 2 days by bioluminescence assay. The class given is cell-based. The method, boiled down: as §3
In series [17] the test system is U-373MG ATCC. In words: Inhibition of trypsin-like activity of 20S proteasome in human U373 cells at 80 uM after 2 days by bioluminescence assay. The series is classed as cell-based. The method, boiled down:
as §2

Series [18] has as its system U-373MG ATCC. The series can be described thus: Activation of caspase-like activity of 20S proteasome in human U373 cells at 80 uM after 2 days by bioluminescence assay. The series is classed as cell-based. The method, boiled down: as §4

The structures appear in SMILES notation. Calls of active or inactive are those of the source. The rule behind the calls is not given here. A value given as a limit tells only on which side of the number the result lay.

One may read the GI50 as the concentration that inhibits growth by half. A high value points to less potent growth inhibition. Consider `COc1ccc(CCNC(=O)[C@@]2(C)CC[C@]3(C)CC[C@]4(C)C(=CC(=O)[C@@H]5[C@@]6(C)CC[C@H](O)C(C)(C)[C@@H]6CC[C@]54C)[C@@H]3C2)cc1OC`, for which the inhibition entry (in series [1]; in the series with U-373MG ATCC [2]) was “Active” each time. In addition, the outcome in the series with U-373MG ATCC [3] and in the series on U-373MG ATCC [4] was Active. For the same molecule, the remaining at 168 h in [5] was found to be 86%. The GI50 in the series on A549 was 52 µM; with SK-MEL-28, greater than 100 µM; in the series on T98G, 91 µM; in [6], 43 µM; with Hs 683 it was 59 µM; with PC-3 it was 34 µM. Moreover, the GI50 in the series on MCF7 turned out to be 34 µM; with B16-F10 it was 37 µM.
Take `COC(=O)[C@@]1(C)CC[C@]2(C)CC[C@]3(C)C(=CC(=O)[C@@H]4[C@@]5(C)C=C(I)C(=O)C(C)(C)[C@@H]5CC[C@]43C)[C@@H]2C1`: the inhibition entry (in series [7]; in the series on U-373MG ATCC [9]) was “Active” in each case. The outcome in the series with U-373MG ATCC [8] and with U-373MG ATCC [10] was Active. Besides, the remaining at 168 h in series [5] was determined as 89%. Further, the GI50 in the series with A549 came out at 42 µM; in the series with SK-MEL-28, 32 µM; in the series with T98G, 6 µM; in [6], 42 µM; with Hs 683 it was 48 µM; with PC-3, 36 µM. The figures for the GI50 in the series with MCF7 and with B16-F10 were 28 µM and 23 µM, respectively.
`COc1ccc2[nH]cc(CCNC(=O)[C@@]3(C)CC[C@]4(C)CC[C@]5(C)C(=CC(=O)[C@@H]6[C@@]7(C)CC[C@H](O)C(C)(C)[C@@H]7CC[C@]65C)[C@@H]4C3)c2c1`: the inhibition entry (in series [11]; in the series with U-373MG ATCC [13]) was “Active” in each case. Further, the outcome with U-373MG ATCC [12] and in the series with U-373MG ATCC [14] was Active. Further, the remaining at 168 h in [5] stood at 94%. Moreover, the GI50 with A549 was 40 µM; with SK-MEL-28, greater than 100 µM; in the series with T98G, greater than 100 µM; in series [6] it was 75 µM; in the series with Hs 683, 57 µM; in the series on PC-3, 43 µM. For the same molecule, the GI50 came out at 38 µM in the series on MCF7 and 31 µM with B16-F10.
With `COc1ccc(CCNC(=O)[C@@]2(C)CC[C@]3(C)CC[C@]4(C)C(=CC(=O)[C@@H]5[C@@]6(C)CCC(=O)C(C)(C)[C@@H]6CC[C@]54C)[C@@H]3C2)cc1`, the inhibition entry (in series [15]; in the series with U-373MG ATCC [17]) was “Active” each time. Further, the outcome in the series with U-373MG ATCC [16] and in the series with U-373MG ATCC [18] was Active. Also, the remaining at 168 h in series [5] was 93%. Besides, the GI50 in the series with A549 is greater than 100 µM; in the series with SK-MEL-28, greater than 100 µM; with T98G, greater than 100 µM; in series [6], 69 µM; with Hs 683, 91 µM; with PC-3, 52 µM. Besides, the GI50 amounted to 56 µM in the series with MCF7 and 49 µM in the series on B16-F10.
